According to ChEMBL document CHEMBL1649231, “In vitro activities of panduratin A against clinical Staphylococcus strains” (2009):
In brackets after ≈: the same amount, converted by molar mass.

What was measured:
Type in all cases: functional
Staphylococcus aureus [1] = assay: Antimicrobial activity against methicillin-resistant Staphylococcus aureus after 24 hrs by broth microdilution method
Outline: (§1)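 Clinical isolates came from blood, body fluids, genital secretions, pus or sputum, identified conventionally or by Vitek. MICs were run by CLSI M7-A6 broth microdilution in Mueller-Hinton broth with 5 × 10^5 CFU/ml inoculum. Agents were twofold serially diluted, starting from 10% DMSO. Drug-free and uninoculated controls were included. Plates were incubated aerobically at 37°C for 24 h; MIC is the lowest concentration giving no visible growth.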

Staphylococcus aureus [2] = assay: Antimicrobial activity against methicillin-susceptible Staphylococcus aureus after 24 hrs by broth microdilution method; outline: as §1
Staphylococcus simulans [3] = assay: Antimicrobial activity against methicillin-resistant coagulase-negative Staphylococcus simulans after 24 hrs by broth microdilution method; outline: as §1
[4] = system: Staphylococcus haemolyticus; assay: Bactericidal activity against methicillin-resistant coagulase-negative Staphylococcus haemolyticus after 24 hrs by plate counting method; details: Staphylococcus haemolyticus, 24 h
[5] = system: Staphylococcus haemolyticus; assay: Antimicrobial activity against methicillin-resistant coagulase-negative Staphylococcus haemolyticus after 24 hrs by broth microdilution method; outline: as §1
[6] = system: Staphylococcus epidermidis; assay: Bactericidal activity against methicillin-resistant coagulase-negative Staphylococcus epidermidis after 24 hrs by plate counting method; details: Staphylococcus epidermidis, 24 h
[7] = system: Staphylococcus epidermidis; assay: Antimicrobial activity against methicillin-resistant coagulase-negative Staphylococcus epidermidis after 24 hrs by broth microdilution method; outline: as §1
Staphylococcus hominis [8] = assay: Bactericidal activity against methicillin-resistant coagulase-negative Staphylococcus hominis after 24 hrs by plate counting method; details: Staphylococcus hominis, 24 h
Staphylococcus aureus [9] = assay: Bactericidal activity against methicillin-susceptible Staphylococcus aureus after 24 hrs by plate counting method
Outline: (§2)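 Clinical staphylococcal isolates from patient body fluids, blood, genital secretions, pus or sputum; species by conventional methods or Vitek. Twofold dilutions in Mueller-Hinton broth, inoculum 5 × 10^5 CFU/ml, 37°C aerobic 24 h (CLSI M7-A6 microdilution). About 100 μl from each well without visible growth spread on MHA; 37°C 24 h. MBC = lowest concentration giving no growth on agar.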

Staphylococcus hominis [10] = assay: Antimicrobial activity against methicillin-resistant coagulase-negative Staphylococcus hominis after 24 hrs by broth microdilution method; outline: as §1
Staphylococcus aureus [11] = assay: Bactericidal activity against methicillin-resistant Staphylococcus aureus after 24 hrs by plate counting method
Staphylococcus simulans [12] = assay: Bactericidal activity against methicillin-resistant coagulase-negative Staphylococcus simulans after 24 hrs by plate counting method; details: Staphylococcus simulans, 24 h; outline: as §2
Mammaliicoccus sciuri [13] = assay: Antimicrobial activity against methicillin-resistant coagulase-negative Staphylococcus sciuri after 24 hrs by broth microdilution method; outline: as §1
Mammaliicoccus sciuri [14] = assay: Bactericidal activity against methicillin-resistant coagulase-negative Staphylococcus sciuri after 24 hrs by plate counting method; details: Mammaliicoccus sciuri, 24 h; outline: as §2
Staphylococcus hominis [15] = assay: Antimicrobial activity against methicillin-susceptible coagulase-negative Staphylococcus hominis after 24 hrs by broth microdilution method; outline: as §1
Staphylococcus hominis [16] = assay: Bactericidal activity against methicillin-susceptible coagulase-negative Staphylococcus hominis after 24 hrs by plate counting method; outline: as §2
[17] = system: Staphylococcus epidermidis; assay: Antimicrobial activity against methicillin-susceptible coagulase-negative Staphylococcus epidermidis after 24 hrs by broth microdilution method; outline: as §1
[18] = system: Staphylococcus epidermidis; assay: Bactericidal activity against methicillin-susceptible coagulase-negative Staphylococcus epidermidis after 24 hrs by plate counting method; outline: as §2
[19] = system: Staphylococcus haemolyticus; assay: Antimicrobial activity against methicillin-susceptible coagulase-negative Staphylococcus haemolyticus after 24 hrs by broth microdilution method; outline: as §1
[20] = system: Staphylococcus haemolyticus; assay: Bactericidal activity against methicillin-susceptible coagulase-negative Staphylococcus haemolyticus after 24 hrs by plate counting method; outline: as §2
Staphylococcus simulans [21] = assay: Antimicrobial activity against methicillin-susceptible coagulase-negative Staphylococcus simulans after 24 hrs by broth microdilution method; outline: as §1
Staphylococcus simulans [22] = assay: Bactericidal activity against methicillin-susceptible coagulase-negative Staphylococcus simulans after 24 hrs by plate counting method; outline: as §2
Mammaliicoccus sciuri [23] = assay: Antimicrobial activity against methicillin-susceptible coagulase-negative Staphylococcus sciuri after 24 hrs by broth microdilution method; outline: as §1
Mammaliicoccus sciuri [24] = assay: Bactericidal activity against methicillin-susceptible coagulase-negative Staphylococcus sciuri after 24 hrs by plate counting method; outline: as §2

Cc1ccc(C(C)C)c(O)c1 [THYMOL]
MIC50 (Staphylococcus aureus [1]): 128 µg/mL (≈ 852 µM)
MIC90 (Staphylococcus aureus [1]): 128 µg/mL (≈ 852 µM)
MIC50 (Staphylococcus aureus [2]): 128 µg/mL (≈ 852 µM)
MIC90 (Staphylococcus aureus [2]): 128 µg/mL (≈ 852 µM)
MIC50 (Staphylococcus simulans [3]): 64 µg/mL (≈ 426 µM)
MIC90 (Staphylococcus simulans [3]): 128 µg/mL (≈ 852 µM)
MBC [4]: 64 µg/mL (≈ 426 µM)
MIC50 [5]: 64 µg/mL (≈ 426 µM)
MIC90 [5]: 128 µg/mL (≈ 852 µM)
MBC [6]: 64 µg/mL (≈ 426 µM)
MIC50 [7]: 64 µg/mL (≈ 426 µM)
MIC90 [7]: 128 µg/mL (≈ 852 µM)
MBC (Staphylococcus hominis [8]): 64 µg/mL (≈ 426 µM)
MBC50 (Staphylococcus aureus [9]): 256 µg/mL (≈ 1700 µM)
MBC90 (Staphylococcus aureus [9]): 512 µg/mL (≈ 3410 µM)
MBC (Staphylococcus aureus [9]; Staphylococcus aureus, 24 h): 128 µg/mL (≈ 852 µM)
MIC50 (Staphylococcus hominis [10]): 64 µg/mL (≈ 426 µM)
MIC90 (Staphylococcus hominis [10]): 128 µg/mL (≈ 852 µM)
MBC50 (Staphylococcus aureus [11]): 512 µg/mL (≈ 3410 µM)
MBC (Staphylococcus aureus [11]; Staphylococcus aureus, 24 h): 256 µg/mL (≈ 1700 µM)
MBC (Staphylococcus simulans [12]): 64 µg/mL (≈ 426 µM)
MIC50 (Mammaliicoccus sciuri [13]): 64 µg/mL (≈ 426 µM)
MIC90 (Mammaliicoccus sciuri [13]): 128 µg/mL (≈ 852 µM)
MBC (Mammaliicoccus sciuri [14]): 64 µg/mL (≈ 426 µM)
MIC50 (Staphylococcus hominis [15]): 64 µg/mL (≈ 426 µM)
MIC90 (Staphylococcus hominis [15]): 64 µg/mL (≈ 426 µM)
MBC50 (Staphylococcus hominis [16]): 256 µg/mL (≈ 1700 µM)
MBC90 (Staphylococcus hominis [16]): 512 µg/mL (≈ 3410 µM)
MBC (Staphylococcus hominis [16]; Staphylococcus hominis, 24 h): 64 µg/mL (≈ 426 µM)
MIC50 [17]: 64 µg/mL (≈ 426 µM)
MIC90 [17]: 64 µg/mL (≈ 426 µM)
MBC50 [18]: 256 µg/mL (≈ 1700 µM)
MBC90 [18]: 512 µg/mL (≈ 3410 µM)
MBC ([18]; Staphylococcus epidermidis, 24 h): 64 µg/mL (≈ 426 µM)
MIC50 [19]: 64 µg/mL (≈ 426 µM)
MIC90 [19]: 64 µg/mL (≈ 426 µM)
MBC50 [20]: 256 µg/mL (≈ 1700 µM)
MBC90 [20]: 512 µg/mL (≈ 3410 µM)
MBC ([20]; Staphylococcus haemolyticus, 24 h): 64 µg/mL (≈ 426 µM)
MIC50 (Staphylococcus simulans [21]): 64 µg/mL (≈ 426 µM)
MIC90 (Staphylococcus simulans [21]): 64 µg/mL (≈ 426 µM)
MBC50 (Staphylococcus simulans [22]): 256 µg/mL (≈ 1700 µM)
MBC90 (Staphylococcus simulans [22]): 512 µg/mL (≈ 3410 µM)
MBC (Staphylococcus simulans [22]; Staphylococcus simulans, 24 h): 64 µg/mL (≈ 426 µM)
MIC50 (Mammaliicoccus sciuri [23]): 64 µg/mL (≈ 426 µM)
MIC90 (Mammaliicoccus sciuri [23]): 64 µg/mL (≈ 426 µM)
MBC50 (Mammaliicoccus sciuri [24]): 256 µg/mL (≈ 1700 µM)
MBC90 (Mammaliicoccus sciuri [24]): 512 µg/mL (≈ 3410 µM)
MBC (Mammaliicoccus sciuri [24]; Mammaliicoccus sciuri, 24 h): 64 µg/mL (≈ 426 µM)
